Active and inactive are the calls of the source. The rule behind the calls is not given here.
Key:
[1] = test system: L6; experiment: Cytotoxicity against rat L6 cells; type: cell-based
In short: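 L-6 rat skeletal myoblast cell line; cytotoxicity values reported in µM.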

[2] = test system: Plasmodium falciparum; experiment: Antiplasmodial activity against Plasmodium falciparum in human red blood cells after 4 hrs; type: functional, organism-based
[3] = biological target: T1, Falcipain 2 (Plasmodium falciparum) (UniProt Q9N6S8); experiment: Inhibition of Plasmodium falciparum recombinant cysteine protease falcipain-2
T1 sequence (whole entry): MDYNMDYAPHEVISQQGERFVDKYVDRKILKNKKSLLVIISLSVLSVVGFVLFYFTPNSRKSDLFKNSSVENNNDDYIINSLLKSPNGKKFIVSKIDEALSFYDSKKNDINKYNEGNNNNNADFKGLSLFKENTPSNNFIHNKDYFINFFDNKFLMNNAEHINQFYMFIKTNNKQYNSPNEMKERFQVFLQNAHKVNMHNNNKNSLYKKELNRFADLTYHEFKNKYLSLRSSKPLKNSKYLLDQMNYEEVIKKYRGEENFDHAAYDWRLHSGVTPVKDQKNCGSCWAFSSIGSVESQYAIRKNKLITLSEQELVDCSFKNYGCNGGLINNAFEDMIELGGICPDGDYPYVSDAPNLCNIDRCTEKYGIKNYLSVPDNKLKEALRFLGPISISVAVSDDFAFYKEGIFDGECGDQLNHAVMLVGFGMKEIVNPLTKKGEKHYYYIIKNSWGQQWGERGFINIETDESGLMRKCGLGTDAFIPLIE

IC50 [2] [nM]	Activity [3]	Compound	IC50 [1] [µM]
45	–	COc1cccc2c(-c3cc(CNCCCCCCNS(=O)(=O)c4cccc5c(N(C)C)cccc45)c4c(c3OCc3ccccc3)[C@@H](C)N(Cc3ccccc3)[C@H](C)C4)c(C)cc(OC)c12	2.5
2420	–	COc1cccc2c(-c3cc(CCCO)c4c(c3O)[C@@H](C)N[C@H](C)C4)c(C)cc(OC)c12	99
602	–	COc1cccc2c(-c3cc(CNCCCCCCNS(=O)(=O)c4cccc5c(N(C)C)cccc45)c4c(c3O)[C@@H](C)N[C@H](C)C4)c(C)cc(OC)c12	16.5

The remaining lines, values behind:

Compound	IC50 [2] [nM]	Activity [3]	IC50 [1] [µM]
COc1cc([C@@H]2c3cc4c(cc3[C@H](O)[C@H]3COC(=O)[C@H]23)OCO4)cc(OC)c1OC [PODOFILOX]	–	–	0.007
COc1cccc2c(-c3cc(CCCOC(=O)N([C@@H](Cc4ccc(OCc5ccc(C(=O)c6ccccc6)cc5)cc4)C(=O)O)S(=O)(=O)c4cccc5c(N(C)C)cccc45)c4c(c3O)[C@@H](C)N[C@H](C)C4)c(C)cc(OC)c12	960	–	69.5
COC(=O)/C=C/c1cc(-c2c(C)cc(OC)c3c(OC)cccc23)c(OCc2ccccc2)c2c1C[C@@H](C)N(Cc1ccccc1)[C@@H]2C	190	–	> 140
COc1cccc2c(-c3ccc4c(c3O)[C@@H](C)N[C@H](C)C4)c(C)cc(OC)c12 [DIONCOPHYLLINE A]	381	inactive	29.1
